Data set [1] in a line: Clearance in rat at 0.5 mg/kg, iv administered as single bolus dose. Particulars: in vivo. Type of data set: ADME, organism-based. In a few lines:
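Rat, single IV bolus of 0.5 mg/kg as a solution in 20% HPBCD; observed plasma clearance.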

The target of data set [2] is T1, Muscarinic acetylcholine receptor M1 (Homo sapiens, UniProt P11229).
T1 sequence (P11229 whole entry): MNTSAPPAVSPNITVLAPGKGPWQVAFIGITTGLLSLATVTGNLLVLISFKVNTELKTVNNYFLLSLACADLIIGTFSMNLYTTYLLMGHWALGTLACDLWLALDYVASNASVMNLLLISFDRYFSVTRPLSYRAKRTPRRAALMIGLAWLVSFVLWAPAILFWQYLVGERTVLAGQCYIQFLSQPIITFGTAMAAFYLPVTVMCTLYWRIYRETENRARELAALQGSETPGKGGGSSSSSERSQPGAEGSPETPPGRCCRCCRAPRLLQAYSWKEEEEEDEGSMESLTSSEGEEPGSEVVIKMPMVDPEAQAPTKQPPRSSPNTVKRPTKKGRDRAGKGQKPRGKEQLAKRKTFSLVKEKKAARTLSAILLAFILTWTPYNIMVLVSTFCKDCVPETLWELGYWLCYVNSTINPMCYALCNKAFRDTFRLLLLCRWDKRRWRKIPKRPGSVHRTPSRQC
Kind of data set: Activity at human muscarinic acetylcholine receptor M1 expressed in CHO cells assessed as increase in acetylcholine-induced beta-arrestin recruitment. Format: cell-based.

Data set [3] concerns Rattus norvegicus. Kind of data set: Toxicity in rat assessed as unbound brain concentration at 45 mg/kg, po administered as single dose. Format: organism-based. The settings on record: in vivo.
The test system of data set [4] is Brain. Briefly: Unbound brain concentration in scopolamine-induced memory impairment Wistar rat model at 0.32 mg/kg, sc measured at 1.25 hrs post dose by LC-MS/MS analysis. Particulars: in vivo.

Each structure is given as a SMILES string.

The clearance is the volume of plasma or blood freed of the substance per unit of time. Compound `Cc1cc2c(cc1Cc1ccc(-c3cocn3)cc1)C(=O)N([C@H]1CCOC[C@@H]1O)C2` displayed a clearance in data set [1] of 2.4 mL/min/kg. Also, in data set [2], the KA came to 60 µM. Further, the values for the Drug uptake(free) in data set [3] and in data set [4] were 460 to 760 nM and 3.2 nM, respectively.

The values above are taken from ChEMBL document CHEMBL4017487, “Design and Synthesis of γ- and δ-Lactam M1 Positive Allosteric Modulators (PAMs): Convulsion and Cholinergic Toxicity of an M1-Selective PAM with Weak Agonist Activity” (J Med Chem, 2017).
